Data from ChEMBL document CHEMBL1155843, “Selective alkylation of beta(II)-tubulin and thioredoxin-1 by structurally related subsets of aryl chloroethylureas leading to either anti-microtubules or redox modulating agents” (2008).
The source made the active and inactive calls. The rule behind the calls is not given here.

Legend:
[1] = tested on: M21; assay: Induction of beta2-tubulin alkylation in human M21 cells at 2 times GI50 after 48 hrs by Western blot analysis; assay type: cell-based
Summary of the method: (§1)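 Floating and adherent cells were pooled and lysed in boiled Laemmli buffer; protein was measured by Lowry. 20 µg per lane ran on 10% SDS-PAGE and was blotted with anti-βII-tubulin (1:500), HRP anti-mouse (1:2500) and ECL. Alkylation was scored as a faster-migrating βII-tubulin band.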

[2] = tested on: M21; assay: Antiproliferative activity against human M21 cells after 48 hrs by sulforhodamine B method; assay type: functional; conditions: for GI50: M21, 48 h
Summary of the method: (§2)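 Seeding per well: 5 × 10³ HT-29 cells, or 3.5 × 10³ M21 or MCF-7 cells. Drugs were dissolved fresh in DMSO and serially diluted in medium (final range 100 to 0.3), with DMSO held at 0.12%. Cells were exposed for 48 h, fixed with cold TCA (10% final, 1 h, 4 °C) and stained with 0.1% SRB for 15 min. Dye was solubilized in 10 mM Tris and read at A585. Day-0 OD was subtracted, inhibition was calculated against DMSO cells, and n ≥ 3.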

[3] = tested on: M21; assay: Induction of beta2-tubulin alkylation in human M21 cells at 2 times GI50 by Western blot analysis; assay type: cell-based; summary of the method: as §1
[4] = tested on: MCF7; assay: Cell cycle arrest in human MCF7 cells assessed as accumulation at G0/G1 phase at 2 times GI50 after 24 hrs by flow cytometry; assay type: functional
Summary of the method: (§3)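 Cells were trypsinized, PBS-washed, fixed in ice-cold ethanol, and stained with propidium iodide plus RNase for 30 min at room temperature. G0/G1, S and G2/M fractions were measured by flow cytometry.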

[5] = tested on: MCF7; assay: Cell cycle arrest in human MCF7 cells assessed as accumulation at S phase at 2 times GI50 after 24 hrs by flow cytometry; assay type: functional; summary of the method: as §3
[6] = tested on: MCF7; assay: Cell cycle arrest in human MCF7 cells assessed as accumulation at G2/M phase at 2 times GI50 after 24 hrs by flow cytometry; assay type: functional; summary of the method: as §3
[7] = tested on: M21; assay: Inhibition of nuclear translocation of thioredoxin-1 from cytosol in human M21 cells at 2 times GI50 after 16 hrs by immunocytofluorescence; assay type: functional, cell-based
Summary of the method: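 Cells were fixed in 3.7% formaldehyde (20 min), permeabilized with 0.1% saponin and blocked with 3% BSA. Staining used anti-Trx-1 monoclonal (1:200, 2 h, 37 °C) and Alexa-488 anti-mouse IgG (1:1000, 1 h). Trx-1 cytosol/nucleus localization was read by confocal immunofluorescence.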

[8] = tested on: MCF7; assay: Antiproliferative activity against human MCF7 cells after 48 hrs by sulforhodamine B method; assay type: functional; conditions: for GI50: MCF7, 48 h; summary of the method: as §2
[9] = tested on: HT-29; assay: Antiproliferative activity against human HT29 cells after 48 hrs by sulforhodamine B method; assay type: functional; conditions: for GI50: HT-29, 48 h; summary of the method: as §2

SMILES	Activity [1]	GI50 [2]	Activity [3]	Activity [4]	Activity [5]	Activity [6]	Activity [7]	GI50 [8]	GI50 [9]	Activity [8]	Activity [2]	Activity [9]
O=C(NCCCl)Nc1ccc(I)cc1	Active	–	–	–	–	–	–	–	–	–	–	–
O=C(CCl)NC(=O)Nc1ccc(N2CCOCC2)cc1	–	8.3 µM	inactive	–	–	–	–	–	–	–	–	–
O=C(NCCCl)Nc1ccc(Oc2ccccc2)cc1	–	–	inactive	15%	20%	65%	inactive	–	–	–	–	–
O=C(NCCCl)Nc1cccc(C2CCCCC2)c1	–	18 µM	inactive	52%	32%	16%	Active	20 µM	11.7 µM	–	–	–
O=C(NCCCl)Nc1ccc(OC2CCCCCC2)cc1	–	–	inactive	–	–	–	Active	–	13 µM	–	–	–
O=C(NCCCl)Nc1ccc2c(c1)CCC2	Active	–	–	31%	29%	40%	–	–	–	–	–	–
O=C(NCCCl)Nc1cccc(Oc2ccccc2)c1	Active	–	–	44%	26%	30%	inactive	–	–	–	–	–
O=C(NCCCl)Nc1ccc(N2CCOCC2)cc1	–	–	inactive	–	–	–	–	–	–	inactive	inactive	inactive
O=C(NCCCl)Nc1ccc(OC2CCCCC2)cc1	–	–	inactive	–	–	–	Active	–	–	–	–	–
c1cc(C2CCCCC2)ccc1NC1=NCCO1	–	18 µM	inactive	–	–	–	Active	–	–	–	–	–
CC(C)(C)c1ccc(NC2=NCCO2)cc1	–	–	inactive	–	–	–	inactive	–	–	–	–	–
O=C(CCl)NC(=O)Nc1ccccc1	–	6.9 µM	inactive	–	–	–	inactive	–	–	–	–	–
CCCC1(c2ccc(NC(=O)NCCCl)cc2)CCCCC1	–	36 µM	inactive	73%	14%	13%	Active	23 µM	18 µM	–	–	–
CC(C)(C)c1ccc(NC(=O)NCCCl)cc1	Active	–	–	–	–	–	inactive	–	–	–	–	–
CC(C)(C)c1ccc(NC(=O)NC(=O)CCl)cc1	–	–	inactive	–	–	–	Active	–	–	–	–	–
O=C(NCCCl)Nc1ccc2c(c1)Cc1ccccc1-2	Active	–	–	11%	57%	32%	inactive	–	–	–	–	–
O=C(NCCCl)Nc1cccc(OC2CCCCCCC2)c1	–	30 µM	inactive	61%	29%	10%	Active	23 µM	20 µM	–	–	–
c1ccc(NC2=NCCO2)cc1	–	81 µM	inactive	–	–	–	inactive	–	–	–	–	–
O=C(NCCCl)Nc1ccc(OC2CCCC2)cc1	–	–	inactive	–	–	–	Active	–	–	–	–	–

SMILES	Activity [1]	GI50 [2]	Activity [3]	Activity [4]	Activity [5]	Activity [6]	Activity [7]	GI50 [8]	GI50 [9]	Activity [8]	Activity [2]	Activity [9]
O=C(NCCCl)Nc1cccc(OC2CCCC2)c1	–	–	inactive	–	–	–	–	–	–	–	–	–
O=C(NCCCl)Nc1ccc(C2CCCC2)cc1	–	27 µM	inactive	63%	24%	13%	–	26 µM	18 µM	–	–	–
O=C(NCCCl)Nc1ccc(OC2CCCCCCC2)cc1	–	26 µM	inactive	70%	14%	16%	Active	18 µM	14 µM	–	–	–
O=C(NCCCl)Nc1cccc(OC2CCCCC2)c1	–	–	inactive	–	–	–	–	–	–	–	–	–
CC1CCC(Oc2ccc(NC(=O)NCCCl)cc2)CC1 (stereo not given)	–	23 µM	inactive	63%	13%	25%	Active	21 µM	16 µM	–	–	–
c1cc(NC2=NCCO2)cc(C2CCCCC2)c1	–	45 µM	inactive	–	–	–	Active	–	–	–	–	–
c1cc(N2CCOCC2)ccc1NC1=NCCO1	–	–	inactive	–	–	–	inactive	–	–	–	inactive	–
O=C(NCCCl)Nc1ccc2c(c1)CCCCC2	–	7.2 µM	inactive	33%	24%	43%	inactive	12 µM	3.2 µM	–	–	–
O=C(CCl)NC(=O)Nc1ccc(C2CCCCC2)cc1	–	–	inactive	–	–	–	Active	–	–	–	–	–
O=C(NCCCl)Nc1cccc(OC2CCCCCC2)c1	–	–	inactive	–	–	–	Active	–	–	–	–	–
CC1(c2ccc(NC(=O)NCCCl)cc2)CCCCC1	–	16 µM	inactive	60%	9%	31%	Active	18 µM	7.8 µM	–	–	–
O=C(NCCCl)NC1c2ccccc2-c2ccccc21	–	–	inactive	63%	29%	8%	inactive	–	–	–	–	–
CCC1(c2ccc(NC(=O)NCCCl)cc2)CCCCC1	–	19 µM	inactive	66%	17%	17%	Active	17 µM	9.1 µM	–	–	–
O=C(CCl)NC(=O)Nc1cccc(C2CCCCC2)c1	–	2.4 µM	inactive	–	–	–	Active	–	–	–	–	–
O=C(NCCCl)Nc1ccccc1	–	–	inactive	59%	22%	19%	inactive	–	–	inactive	inactive	inactive
CC1CCC(Oc2cccc(NC(=O)NCCCl)c2)CC1 (stereo not given)	–	32 µM	inactive	65%	20%	15%	Active	33 µM	19 µM	–	–	–
O=C(NCCCl)Nc1ccc(C2CCCCC2)cc1	–	–	inactive	–	–	–	Active	–	–	–	–	–
CCNC(=O)Nc1ccc(C2CCCCC2)cc1	–	–	inactive	55%	23%	22%	inactive	–	–	inactive	inactive	inactive
